{"data": "Experimental data of several laboratories", "target": "Serine/threonine-protein kinase PAK 4 (PAK4, Homo sapiens, UniProt O96013)", "note": "Each line is one published result; the experiments were not run side by side."}
{"SMILES": "CC1=C(C#N)C(c2ccc3c(c2)c(NC(=O)c2ccccc2C)nn3C)C(C#N)=C(C)N1", "observed": "cell-free assay", "method": "competition with immobilised ligand", "tested at": "1 µM", "quantity": "remaining binding", "result": "100%"}
{"SMILES": "Nc1nc(NC2CCCCC2)sc1C(=O)c1ccccc1", "observed": "enzyme activity", "action": "inhibitor", "tested at": "10 µM", "quantity": "remaining activity", "result": "88%"}
{"SMILES": "O=C1NC(c2ccccn2)Sc2ccccc21 (stereo not shown)", "observed": "cell-free assay", "method": "competition with immobilised ligand", "tested at": "1 µM", "quantity": "remaining binding", "result": "84%"}
{"SMILES": "CCCS(=O)(=O)Nc1ccc(F)c(C(=O)c2c[nH]c3ncc(-c4ccc(Cl)cc4)cc23)c1F", "observed": "enzyme activity", "action": "inhibitor", "tested at": "1 µM", "quantity": "inhibition", "result": "< 10%"}
{"SMILES": "O=C(CSc1nc2nccnc2c(=O)n1CCc1ccccc1)Nc1nccs1", "observed": "enzyme activity", "action": "inhibitor", "tested at": "10 µM", "quantity": "inhibition", "result": "2%"}
{"SMILES": "Cc1cc(NC(=O)c2cccc3cc(-c4cccc5[nH]nc(N)c45)ccc23)ccc1F", "observed": "enzyme activity", "action": "inhibitor", "tested at": "0.1 µM", "quantity": "activity vs control", "result": "97%"}
{"SMILES": "CN(c1ncccc1CNc1nc(Nc2ccc3c(c2)CC(=O)N3)ncc1C(F)(F)F)S(C)(=O)=O", "observed": "enzyme activity", "action": "inhibitor", "tested at": "1 µM", "quantity": "inhibition", "result": "88.5%"}
{"SMILES": "C[C@@H]1CN(c2cc(-c3n[nH]c4ccc(OC5(C)CC5)cc34)ncn2)C[C@H](C)O1", "observed": "cell-free assay", "method": "competition with immobilised ligand", "tested at": "0.1 µM", "quantity": "remaining binding", "result": "97%"}
{"SMILES": "Cc1[nH]c(/C=C2\\C(=O)Nc3ccc(F)cc32)c(C)c1C(=O)N[C@H]1CCN(C(=O)N(C)C)C1", "observed": "enzyme activity", "action": "inhibitor", "tested at": "0.1 µM", "quantity": "remaining activity", "result": "109%"}
{"SMILES": "O=C(Nc1cnn(-c2csc(C(=O)NC3COC3)c2)c1)Nc1ccccc1Cl", "observed": "enzyme activity", "action": "inhibitor", "tested at": "5 µM", "quantity": "remaining activity", "result": "98.9%"}
{"SMILES": "CNC(=O)c1cc(Oc2ccc(NC(=O)Nc3ccc(Cl)c(C(F)(F)F)c3)cc2)ccn1", "observed": "enzyme activity", "action": "inhibitor", "tested at": "0.3 µM", "quantity": "inhibition", "result": "-11%"}
{"SMILES": "Cn1c(=O)n(-c2ccc(C(C)(C)C#N)cc2)c2c3cc(-c4cnc5ccccc5c4)ccc3ncc21", "observed": "enzyme activity", "action": "inhibitor", "tested at": "10 µM", "quantity": "remaining activity", "result": "87%"}
{"SMILES": "Oc1ccc(-c2nc(-c3ccncc3)c(-c3ccc(F)cc3)[nH]2)cc1", "observed": "cell-free assay", "tested at": "0.5 µM", "quantity": "remaining signal", "result": "98.6%"}
{"SMILES": "FC(F)(F)Oc1cccc(-c2cnc3ccc(-c4ccncc4)nn23)c1", "observed": "enzyme activity", "action": "inhibitor", "method": "radiometric", "tested at": "1 µM", "quantity": "activity vs control", "result": "81%"}
{"SMILES": "COc1cc2ncnc(Nc3ccc(F)c(Cl)c3)c2cc1OCCCN1CCOCC1", "observed": "cell-free assay", "tested at": "0.5 µM", "quantity": "remaining signal", "result": "90.2%"}
{"SMILES": "Cc1ccc(Nc2nccc(N(C)c3ccc4c(C)n(C)nc4c3)n2)cc1S(N)(=O)=O", "observed": "enzyme activity", "action": "inhibitor", "tested at": "10 µM", "quantity": "inhibition", "result": "35%"}
{"SMILES": "CC(C)(C)c1nc2c(s1)c1nc(N)ncc1c1ccc(NS(=O)(=O)c3c(F)cccc3F)c(F)c12", "observed": "enzyme activity", "action": "inhibitor", "method": "radiometric", "tested at": "1 µM", "quantity": "remaining activity", "result": "86%"}
{"SMILES": "O=C1Nc2ccc(Cl)cc2C1=Cc1cc(Cl)c(O)c(Cl)c1", "observed": "cell-free assay", "tested at": "0.5 µM", "quantity": "remaining signal", "result": "88.7%"}
{"SMILES": "COc1cc(Nc2cnc(C#N)c(O[C@H](C)CN(C)C)n2)ncc1-c1cnn(C)c1", "observed": "enzyme activity", "action": "inhibitor", "method": "radiometric", "tested at": "10 µM", "quantity": "remaining activity", "result": "70%"}
{"SMILES": "Cc1c(NC(=O)c2cc(C(N)=O)nc3cc(F)ccc23)c(C(F)(F)F)nn1Cc1ccc(C(C)(C)C)cc1", "observed": "cell-free assay", "method": "competition with immobilised ligand", "tested at": "1 µM", "quantity": "remaining binding", "result": "100%"}
{"SMILES": "CCN(CC)CCNC(=O)c1c(C)[nH]c(/C=C2\\C(=O)Nc3ccc(F)cc32)c1C", "observed": "enzyme activity", "action": "inhibitor", "tested at": "0.1 µM", "quantity": "remaining activity", "result": "90%"}
{"SMILES": "Cc1cnc(NC2CCOCC2)nc1-n1cnc(C(=O)NC(CN)c2cc(F)cc(Cl)c2)c1 (stereo not shown)", "observed": "enzyme activity", "action": "inhibitor", "method": "radiometric", "tested at": "1 µM", "quantity": "remaining activity", "result": "96%"}
{"SMILES": "COc1cc(-c2cc(-c3ccc(N4CCNCC4)cc3)cnc2C)cc(OC)c1OC", "observed": "enzyme activity", "action": "inhibitor", "tested at": "1 µM", "quantity": "inhibition", "result": "4%"}
{"SMILES": "CS(=O)(=O)CCNCc1ccc(-c2ccc3ncnc(Nc4ccc(OCc5cccc(F)c5)c(Cl)c4)c3c2)o1", "observed": "cell-free assay", "tested at": "0.5 µM", "quantity": "remaining signal", "result": "89.9%"}
{"SMILES": "Cc1ccc(C(=O)Nc2ccc(CN3CCN(C)CC3)c(C(F)(F)F)c2)cc1C#Cc1cnc2cccnn12", "observed": "enzyme activity", "action": "inhibitor", "tested at": "23.5 nM", "quantity": "remaining activity", "result": "91%"}
{"SMILES": "COc1cc(Cl)c(C(=O)N[C@@H](CN[C@H]2CC[C@@H](N)CC2)Cc2ccc(C#N)cc2)cc1-c1ccc(CN[C@H](C)c2ccc(C)cc2)o1", "observed": "enzyme activity", "action": "inhibitor", "tested at": "1 µM", "quantity": "remaining activity", "result": "102%"}
{"SMILES": "COc1cccc(CNC(=O)c2nc3scc(COCc4ccc(C(=O)O)cc4)c3c(=O)[nH]2)c1", "observed": "cell-free assay", "method": "competition with immobilised ligand", "tested at": "1 µM", "quantity": "remaining binding", "result": "100%"}
{"SMILES": "C=CC(=O)Nc1cc(Nc2nccc(Nc3cc(Cl)c(F)cc3C(C)(C)O)n2)c(OC)cc1N1CC[C@@H](N(C)C)C1", "observed": "enzyme activity", "action": "inhibitor", "tested at": "1 µM", "quantity": "inhibition", "result": "5%"}
{"SMILES": "Cc1c[nH]c2nccc(Oc3c(F)cc(Nc4cc(Cl)nc(N)n4)cc3F)c12", "observed": "cell-free assay", "method": "competition with immobilised ligand", "tested at": "0.1 µM", "quantity": "remaining binding", "result": "100%"}
{"SMILES": "Oc1cccc(-c2nc(N3CCOCC3)c3oc4ncccc4c3n2)c1", "observed": "enzyme activity", "action": "inhibitor", "tested at": "10 µM", "quantity": "remaining activity", "result": "70%"}
{"SMILES": "CCc1ccccc1C(=O)Nc1n[nH]c2c(C)c(F)c(C3C(C#N)=C(C)N(C)C(C)=C3C#N)cc12", "observed": "cell-free assay", "method": "competition with immobilised ligand", "tested at": "1 µM", "quantity": "remaining binding", "result": "100%"}
{"SMILES": "O=C(Nc1cnn(-c2csc(C(=O)NC3COC3)c2)c1)Nc1c(F)cccc1Cl", "observed": "enzyme activity", "action": "inhibitor", "tested at": "5 µM", "quantity": "remaining activity", "result": "107%"}
{"SMILES": "CS(=O)(=O)N1CCCC(NC(=O)[C@H](CCC2CCCCC2)NC(=O)c2ccc(CNc3ncnc4c3nnn4-c3ccccc3)cc2)C1 (stereo partly shown)", "observed": "cell-free assay", "method": "competition with immobilised ligand", "tested at": "0.1 µM", "quantity": "remaining binding", "result": "100%"}
{"SMILES": "CCN(CC)CCNC(=O)c1c(C)[nH]c(/C=C2\\C(=O)Nc3ccc(F)cc32)c1C", "observed": "enzyme activity", "action": "inhibitor", "tested at": "0.3 µM", "quantity": "inhibition", "result": "-9%"}
